# Test results: article PMC9435035 (ACS Omega, 2022)
# Key:
# [1] = target: α-glucosidase (Saccharomyces cerevisiae, UniProt P53341); assay: α-glucosidase inhibitory activity; type: biochemical; settings: read-out: glucosidase inhibition IC50 ± SEM; mean ± SEM
# [2] = system: streptozotocin-induced diabetic Wistar rats; assay: serum profile; type: in vivo, Wistar albino rats; settings: STZ-diabetic rats; for (ALP) IU / (SGOT) IU / (SGPT) IU: serum
# Method in brief: (§1)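 STZ-diabetic Wistar rats (n = 8 per group) received test compound at 10 or 20 mg/kg p.o., or glibenclamide 500 μg/kg p.o., once daily for 28 days; controls received vehicle. On day 28, rats were anesthetised with pentobarbital sodium (35 mg/kg) and blood was drawn by cardiac puncture. Serum ALP, SGPT, SGOT, LDL, HDL, TG, total cholesterol, creatinine and insulin were measured. Means ± SEM, one-way ANOVA with Dunnett's test.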
# [3] = system: Balb/C mice; assay: acute toxicity study in mice; type: in vivo
# Method in brief: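 Two-phase modified Lorke protocol in Balb/C mice (20–25 g), four per group. Phase 1: control given Tween-80 (2%); other groups received oral test compound at 100, 500 or 1000 mg/kg. Phase 2: oral doses of 1250, 1500 and 2000 mg/kg. Animals observed for the first 24 h, then daily for 2 weeks for diarrhea, convulsions, lethargy, sleeping, salivation and tremors, with mortality monitored.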
# [4] = system: streptozotocin-induced diabetic Wistar rats; assay: antidiabetic activity: blood glucose in STZ-induced diabetes; type: in vivo, Wistar albino rats
# Method in brief: (§2)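 Male Wistar albino rats (170–200 g, 8–10 weeks), fasted overnight, given STZ 50 mg/kg i.p. in 0.1 M citrate buffer, then 10% glucose for 3 days. Tail-vein glucose by glucometer at 72 h; >250 mg/dL counted as diabetic. Body weight and blood glucose on days 1, 7, 14, 21 and 28. Means ± SEM, one-way ANOVA with Dunnett's test.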
# [5] = body weight of STZ-induced diabetic rats; type: in vivo, Wistar albino rats; settings: for body weight, day 1: day 1, in g (unit assumed); for body weight, day 7: day 7, in g (unit assumed); for body weight, day 14: day 14, in g (unit assumed); for body weight, day 21: day 21, in g (unit assumed); for body weight, day 28: day 28, in g (unit assumed)
# Method in brief: as §2
# [6] = system: overnight fasted normal rats; assay: oral glucose tolerance test; type: in vivo, Wistar albino rats; settings: OGTT, glucose 3 g/kg oral
# [7] = system: streptozotocin-induced diabetic Wistar rats; assay: lipid profile in streptozotocin-induced diabetes; type: in vivo, Wistar albino rats; settings: STZ-diabetic rats; 0.5 mg/kg for 28 days
# Method in brief: as §1
# Chain of α-glucosidase (P53341 whole entry): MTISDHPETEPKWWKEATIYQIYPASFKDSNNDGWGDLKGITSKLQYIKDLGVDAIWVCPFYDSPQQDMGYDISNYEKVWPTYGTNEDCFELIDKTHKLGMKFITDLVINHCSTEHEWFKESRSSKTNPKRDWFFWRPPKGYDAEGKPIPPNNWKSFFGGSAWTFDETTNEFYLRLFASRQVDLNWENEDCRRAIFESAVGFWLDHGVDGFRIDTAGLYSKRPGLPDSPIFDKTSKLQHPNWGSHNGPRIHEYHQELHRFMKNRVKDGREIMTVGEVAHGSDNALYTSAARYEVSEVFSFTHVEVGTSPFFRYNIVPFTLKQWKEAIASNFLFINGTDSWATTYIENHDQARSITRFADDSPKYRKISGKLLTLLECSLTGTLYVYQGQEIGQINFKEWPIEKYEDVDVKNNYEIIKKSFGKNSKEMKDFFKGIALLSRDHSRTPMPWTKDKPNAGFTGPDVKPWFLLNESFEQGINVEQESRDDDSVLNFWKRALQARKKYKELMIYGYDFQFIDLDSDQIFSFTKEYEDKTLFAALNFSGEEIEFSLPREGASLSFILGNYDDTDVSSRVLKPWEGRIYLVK
compound,measurement,setting,value
"2-(4-Ethoxyphenyl)-4-(p-tolyl)-2,3-dihydrobenzo[b][1,5]thiazepine [8B]",IC50,[1],9.44 ± 0.83 µM
"4-(4-(p-Tolyl)-2,3-dihydrobenzo[b][1,5]thiazepin-2-yl)benzoic acid [7B]",insulin level,[2]; 10 mg/kg for 28 days,0.621 ± 0.37 ng/mL
same,serum creatinine,"[2]; 10 mg/kg for 28 days, 10 mg/kg",0.85 ± 0.37 mg/dL
same,(ALP) IU,"[2]; 10 mg/kg for 28 days, 10 mg/kg",217.14 ± 4.61 IU
same,(SGOT) IU,"[2]; 10 mg/kg for 28 days, 10 mg/kg",26.71 ± 1.91 IU
same,(SGPT) IU,"[2]; 10 mg/kg for 28 days, 10 mg/kg",27.07 ± 2.77 IU
same,insulin level,[2]; 20 mg/kg for 28 days,0.639 ± 0.29 ng/mL
same,serum creatinine,"[2]; 20 mg/kg for 28 days, 20 mg/kg",0.79 ± 0.31 mg/dL
same,(ALP) IU,"[2]; 20 mg/kg for 28 days, 20 mg/kg",209.01 ± 4.29 IU
same,(SGOT) IU,"[2]; 20 mg/kg for 28 days, 20 mg/kg",23.08 ± 2.11 IU
same,(SGPT) IU,"[2]; 20 mg/kg for 28 days, 20 mg/kg",23.91 ± 2.21 IU
same,IC50,[1],3.96 ± 0.42 µM
same,mortality,[3]; maximum oral dose of 2000 mg/kg (b.w.),no mortality
same,"toxic effects (diarrhea, convulsions, lethargy, sleeping, salivation, tremor)","[3]; oral up to 2000 mg/kg, observed daily for 2 weeks",no toxic effects
same,"blood glucose level, day 1",[4]; 10 mg/kg p.o. once daily,377.08 ± 5.01 mg/dL
same,"blood glucose level, day 7",[4]; 10 mg/kg p.o. once daily,290.20 ± 4.93 mg/dL
same,"blood glucose level, day 14",[4]; 10 mg/kg p.o. once daily,215.76 ± 5.03 mg/dL
same,"blood glucose level, day 21",[4]; 10 mg/kg p.o. once daily,153.19 ± 4.66 mg/dL
same,"blood glucose level, day 28","[4]; 10 mg/kg p.o. once daily, day 28",136.51 ± 5.19 mg/dL
same,"blood glucose level, day 1",[4]; 20 mg/kg p.o. once daily,374.21 ± 4.12 mg/dL
same,"blood glucose level, day 7",[4]; 20 mg/kg p.o. once daily,238.39 ± 5.11 mg/dL
same,"blood glucose level, day 14",[4]; 20 mg/kg p.o. once daily,171.44 ± 4.98 mg/dL
same,"blood glucose level, day 21",[4]; 20 mg/kg p.o. once daily,134.20 ± 5.03 mg/dL
same,"blood glucose level, day 28","[4]; 20 mg/kg p.o. once daily, day 28, 20 mg/kg",112.97 ± 4.56 mg/dL
same,"body weight, day 1",[5]; 10 mg/kg,191.1 ± 4.07
same,"body weight, day 7",[5]; 10 mg/kg,188.2 ± 4.57
same,"body weight, day 14",[5]; 10 mg/kg,185.6 ± 4.90
same,"body weight, day 21",[5]; 10 mg/kg,184.1 ± 4.71
same,"body weight, day 28",[5]; 10 mg/kg,183.7 ± 4.32
same,"body weight, day 1",[5]; 20 mg/kg,188.9 ± 4.67
same,"body weight, day 7",[5]; 20 mg/kg,190.8 ± 4.21
same,"body weight, day 14",[5]; 20 mg/kg,188.1 ± 4.62
same,"body weight, day 21",[5]; 20 mg/kg,185.2 ± 3.91
same,"body weight, day 28",[5]; 20 mg/kg,186.1 ± 4.58
same,"blood glucose level, 0 min",[6]; dose 10 mg/kg,104.01 ± 4.97 mg/dL
same,"blood glucose level, 30 min",[6]; dose 10 mg/kg,120.71 ± 5.01 mg/dL
same,"blood glucose level, 60 min",[6]; dose 10 mg/kg,120.90 ± 4.54 mg/dL
same,"blood glucose level, 90 min",[6]; dose 10 mg/kg,116.52 ± 4.11 mg/dL
same,"blood glucose level, 120 min",[6]; dose 10 mg/kg,109.25 ± 4.91 mg/dL
same,"blood glucose level, 0 min",[6]; dose 20 mg/kg,103.88 ± 4.04 mg/dL
same,"blood glucose level, 30 min",[6]; dose 20 mg/kg,117.41 ± 4.70 mg/dL
same,"blood glucose level, 60 min",[6]; dose 20 mg/kg,114.22 ± 4.97 mg/dL
same,"blood glucose level, 90 min",[6]; dose 20 mg/kg,117.01 ± 4.66 mg/dL
same,"blood glucose level, 120 min",[6]; dose 20 mg/kg,108.91 ± 4.87 mg/dL
"COc1ccc(Cl)cc1C(=O)NCCc1ccc(S(=O)(=O)NC(=O)NC2CCCCC2)cc1 [glibenclamide, reference compound]",insulin level,[2]; 0.5 mg/kg for 28 days,0.754 ± 0.33 ng/mL
same,serum creatinine,[2]; 0.5 mg/kg for 28 days,0.57 ± 0.23 mg/dL
same,(ALP) IU,[2]; 0.5 mg/kg for 28 days,185.32 ± 5.71 IU
same,(SGOT) IU,[2]; 0.5 mg/kg for 28 days,20.68 ± 2.01 IU
same,(SGPT) IU,[2]; 0.5 mg/kg for 28 days,19.63 ± 2.11 IU
same,HDL,[7],65.90 ± 2.71 mg/dL
same,LDL,[7],96.12 ± 4.31 mg/dL
same,TG,[7],105.43 ± 4.31 mg/dL
same,total CH,[7],122.09 ± 4.89 mg/dL
same,"blood glucose level, day 1",[4]; 0.5 mg/kg p.o.,352.28 ± 4.11 mg/dL
same,"blood glucose level, day 7",[4]; 0.5 mg/kg p.o.,231.12 ± 4.29 mg/dL
same,"blood glucose level, day 14",[4]; 0.5 mg/kg p.o.,151.43 ± 4.09 mg/dL
same,"blood glucose level, day 21",[4]; 0.5 mg/kg p.o.,118.87 ± 4.03 mg/dL
same,"blood glucose level, day 28","[4]; 0.5 mg/kg p.o., day 28",101.68 ± 4.19 mg/dL
same,"body weight, day 1",[5]; 0.5 mg/kg,187.4 ± 4.57
same,"body weight, day 7",[5]; 0.5 mg/kg,190.2 ± 3.98
same,"body weight, day 14",[5]; 0.5 mg/kg,177.1 ± 4.21
same,"body weight, day 21",[5]; 0.5 mg/kg,183.7 ± 4.33
same,"body weight, day 28",[5]; 0.5 mg/kg,185.1 ± 4.48
same,"blood glucose level, 0 min",[6]; dose 0.5 mg/kg,102.03 ± 4.22 mg/dL
same,"blood glucose level, 30 min",[6]; dose 0.5 mg/kg,103.92 ± 5.01 mg/dL
same,"blood glucose level, 60 min",[6]; dose 0.5 mg/kg,108.71 ± 4.21 mg/dL
same,"blood glucose level, 90 min",[6]; dose 0.5 mg/kg,101.86 ± 4.21 mg/dL
same,"blood glucose level, 120 min",[6]; dose 0.5 mg/kg,104.12 ± 4.67 mg/dL
